Data taken from PMC13435124 (The FASEB Journal, 2026).
Where a name gives a salt, the structure may show the parent alone.

Tested on: Nrf2 activation in KeratinoSens cells
Experiment: KeratinoSens reporter gene assay
Assay type: cell-based
Details: 6 h
Summary of the method: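 KeratinoSens ARE-luciferase cells (passage ≤22) plated at 1.0 × 10^4 per well in triplicate; after 24 h switched to DMEM with 1% FBS, no geneticin. Wortmannin 500 nM added 1 h before test compound at 250 μM; DMF 50 μM as positive control; DMSO ≤0.1%. After 6 h, Alamar Blue (4 h, 37°C), then luciferase read as fold over DMSO. Three independent experiments in triplicate.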

Compound	Nrf2 activation (luciferase induction) (Iso 250 μM, DMF 50 μM)	effect on Iso-induced Nrf2 activation (Wortmannin 500 nM added 1 h before Iso 250 μM)
COC(=O)/C=C/C(=O)OC [DMF, Dimethyl fumarate]	induced Nrf2 activation	–
COC[C@H]1OC(=O)c2coc3c2[C@@]1(C)C1=C(C3=O)[C@@H]2CCC(=O)[C@@]2(C)C[C@H]1OC(C)=O [Wortmannin]	–	partially inhibited
